Results from different studies.
HTR5A: 5-hydroxytryptamine receptor 5A (HTR5A, Homo sapiens, UniProt P47898)
PIK3CD: Phosphatidylinositol 4,5-bisphosphate 3-kinase catalytic subunit delta isoform (PIK3CD, Homo sapiens, UniProt O00329)
Kir1 channel protein: Kir1 channel protein (Aedes aegypti, UniProt L0EQS9)
DRD4: D(4) dopamine receptor (DRD4, Homo sapiens, UniProt P21917)

With CS(=O)(=O)C1(CNCc2ccc(Cl)c3cccnc23)CC1 the Ki was 126 nM (HTR5A; ligand displacement, radioligand).
For Nc1nc2c(ncn2[C@@H]2O[C@H](COP(=O)(O)OP(=O)(O)O)[C@@H](OP(=O)(O)OP(=O)(O)O)[C@H]2O)c(=O)[nH]1, the Kd was 79000 nM (cmk (Escherichia coli, UniProt P0A6I0); binding, ITC).
With CS(=O)(=O)C1(CNCc2cccc3cccnc23)CC1 the Ki was 41.7 nM (HTR5A; ligand displacement, radioligand).
C=CC(=O)N1CCC(C(=O)NCC(=O)N2CCN(c3nc(-c4cnc(N)nc4C(F)F)nc(N4CCOCC4)n3)CC2)CC1 has a Kd of 0.71 nM (PIK3CD; binding, competition with immobilised ligand).
For CC[C@@H]1C(=O)OC[C@@H]1Cc1cncn1C, the Kd was 26500 nM (Cytochrome P450 2E1 (CYP2E1, Homo sapiens, UniProt P05181); binding).
For O=[N+]([O-])c1ccc(N2CCN(S(=O)(=O)c3ccc(Cl)cc3)CC2)cc1NCc1ccco1, the IC50 was 34.2 nM (Kir1 channel protein; ion current, inhibitor, patch clamp).
The EC50 of COc1cc(F)cc2c(N3CCN4c5ccccc5OC[C@@H]4C3)c(C#N)nnc12 (single isomer, unassigned) is reported as greater than 30000 nM (Metabotropic glutamate receptor 8 (GRM8, Homo sapiens, UniProt O00222); calcium signal, positive allosteric modulator).
The IC50 of CN1CCN(c2ccc(Nc3ncc4cc(C#N)c(=O)n(C5CCCC5)c4n3)cc2)CC1 is reported as greater than 10000 nM (Calcium/calmodulin-dependent protein kinase type 1 (CAMK1, Homo sapiens, UniProt Q14012); enzyme activity, inhibitor).
For CC(C)=CCC/C(C)=C/CC/C(C)=C/CSc1ccccc1C(=O)O, the Ki was 370 nM (Squalene synthase (Homo sapiens, UniProt P37268); enzyme activity, inhibitor).
With O=S(=O)(c1ccc(F)cc1)N1CCN(c2ccnc(NCc3ccncc3)c2)CC1 the IC50 was 4000 to 9000 nM (Kir1 channel protein; ion flux, inhibitor).
CC1=C(O)C(=O)OC1C (stereo not shown) has an EC50 of 13500 nM (OR8D1 (Homo sapiens, UniProt Q8WZ84, R293A); cAMP, agonist, luciferase).
With COc1ccc(CCC2=NCCN2CCc2ccccc2)cc1 the Ki was 501 nM (DRD4; ligand displacement, radioligand).
With CCn1c(-c2nc3ccc(C(=O)N4CCCC(N)C4)cc3n2C)cc2ccccc21 (stereo not shown) the EC50 was greater than 50100 nM (Nuclear receptor subfamily 1 group I member 2 (NR1I2, Homo sapiens, UniProt O75469); reporter gene, agonist, luciferase).
O=[N+]([O-])c1ccc(N2CCN(S(=O)(=O)c3ccc(F)cc3)CC2)cc1NCc1cccnc1 gave an IC50 of 57 nM (Kir1 channel protein; ion current, inhibitor, patch clamp).
The Kd of C=CC(=O)N1CCC(C(=O)N(C)CC(=O)N2CCN(c3nc(-c4cnc(N)nc4C(F)F)nc(N4CCOCC4)n3)CC2)CC1 is reported as 2.2 nM (PIK3CD; binding, competition with immobilised ligand).
CCCCCCCNCCCc1ccc([N+](=O)[O-])cc1 has a Ki of 240 nM (DRD4; ligand displacement, radioligand).
With COc1ccc(F)cc1C(=O)NCc1ccc(-c2nn([C@@H](C)C(F)(F)F)c(N)c2C(N)=O)cc1 the IC50 was 12.6 nM (Tyrosine-protein kinase BTK (BTK, Homo sapiens, UniProt Q06187, C481R); phosphorylation in cells, inhibitor).
For COc1ccccc1N1CCN(CCCCN2CCc3ccccc3C2=O)CC1, the Ki was 6 nM (DRD4; ligand displacement, radioligand).
The Kd of Cc1cnc(-c2ccc(-c3ccc(NC(=O)Nc4c(F)cc(F)cc4F)cc3F)c3c2C(=O)NC3)[nH]1 is reported as 27 nM (Tyrosine-protein kinase BTK (BTK, Homo sapiens, UniProt Q06187); binding, competition with immobilised ligand).
CC(C)c1nc2cc(OCCCCN3CCN(c4cccc5c4OCCO5)CC3)ccc2s1 has a Ki of 330 nM (HTR5A; ligand displacement, radioligand).
For COc1ccc2c(c1)C(=O)N(CCN1CCN(c3ccccc3OC)CC1)C2, the Ki was 191 nM (DRD4; ligand displacement, radioligand).
The Ki of CCCCN1CCC(COC(=O)c2ccc(N)c(OCF)c2)CC1 is reported as greater than 10000 nM (HTR5A; cell-free assay, radioligand).
CCCCCCSC[C@H]1CN(Cc2c[nH]c3c(N)ncnc23)C[C@@H]1O has a Ki of 0.085 nM (Aminodeoxyfutalosine nucleosidase (Helicobacter pylori, UniProt Q9ZMY2); enzyme activity, inhibitor, absorbance; pH 7.4).
O=S(=O)(c1ccc(Cl)cc1)N1CCN(c2ccc(C(F)(F)F)c(NCc3ccncc3)c2)CC1 gave an IC50 of 4000 to 9000 nM (Kir1 channel protein; ion flux, inhibitor).
For CC[C@H](NC(=O)[C@H](CS(=O)(=O)CC1CC1)N[C@@H](c1ccc(F)cc1)C(F)(F)F)C(=O)C(=O)NC1CC1, the Ki was 4.7 nM (Cathepsin F (Homo sapiens, UniProt Q9UBX1); enzyme activity, inhibitor, fluorescence; with preincubation).
